Experimental data reported in ChEMBL document CHEMBL5108054, “Targeting Acute Myelogenous Leukemia Using Potent Human Dihydroorotate Dehydrogenase Inhibitors Based on the 2-Hydroxypyrazolo[1,5-a]pyridine Scaffold: SAR of the Aryloxyaryl Moiety” (J Med Chem, 2022).
Active and inactive are the calls of the source. The rule behind the calls is not given here.

Tests used:
Jurkat = test: Cytotoxicity against human Jurkat T cells assessed as reduction in cell viability at 1 to 100 uM measured after 3 days by propidium iodide staining based CFSE staining; assay type: functional; conditions: dose 1-100 µM; time 3 day
THP-1 [1] = test: Induction of apoptosis in human THP-1 cells assessed as increase in pro-apoptotic activity at 1 uM; assay type: functional, cell-based
MV4-11 [2] = test: Induction of apoptosis in human MV4-11 cells assessed as increase in pro-apoptotic activity at 1 uM; assay type: functional, cell-based
[3] = Metabolic stability in rat liver microsomes assessed as retention time of hydrogenated dihydroxyl derivative metabolite by HPLC-HRMS analysis; assay type: ADME, Microsome
Method in brief: (§1)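 Controls were heat-inactivated microsomes, no regenerating system, and drug-free blank. Samples were taken at 0, 15, 30, 60 and 120 min and quenched with cold acetonitrile. Analysis was by LC-HRMS (C18, water/acetonitrile gradient, ± ESI), with metabolites predicted by SyGMa.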

[4] = Metabolic stability in rat liver microsomes assessed as retention time of dihydroxyl derivative metabolite by HPLC-HRMS analysis; assay type: ADME, Microsome; method in brief: as §1
[5] = Metabolic stability in rat liver microsomes assessed as retention time of hydroxyl derivative metabolites by HPLC-HRMS analysis; assay type: ADME, Microsome; method in brief: as §1
THP-1 [6] = test: Induction of apoptosis in human THP-1 cells assessed as increase in pro-apoptotic activity at 0.1 uM; assay type: functional, cell-based
Method in brief: (§2)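 THP1 or MV4-11 cells (1 × 10^4/well) exposed to inhibitor at 0.1 or 1 μM, alone or with dipyridamole 1.0 μM and/or uridine 5 μM, for 3 days. Apoptosis was read as annexin V-FITC staining by flow cytometry. n = 3; ANOVA/Tukey.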

[7] = Metabolic stability in rat liver microsomes assessed as retention time of parent compound by HPLC-HRMS analysis; assay type: ADME, Microsome; method in brief: as §1
THP-1 [8] = test: Antileukemic activity against human THP-1 cells xenografted in Balb/c mouse assessed as reduction in volume at 20 mg/kg, ip measured twice a week; assay type: functional, organism-based
MV4-11 [9] = test: Induction of apoptosis in human MV4-11 cells assessed as increase in pro-apoptotic activity at 0.1 uM; assay type: functional, cell-based; method in brief: as §2
THP-1 [10] = test: Antileukemic activity against human THP-1 cells xenografted in Balb/c mouse assessed as reduction in tumor weight at 20 mg/kg, ip; assay type: functional, organism-based

| SMILES | CC30 (Jurkat) [µM] | Activity (THP-1 [1]) | Activity (MV4-11 [2]) | Retention_time [3] [min] | Retention_time [4] [min] | Retention_time [5] [min] | Activity (THP-1 [6]) | Retention_time [7] [min] | Activity (THP-1 [8]) | Activity (MV4-11 [9]) | Activity (THP-1 [10]) |
| --- | --- | --- | --- | --- | --- | --- | --- | --- | --- | --- | --- |
| Cc1cc(Oc2ccccc2)c(C(C)C)cc1NC(=O)c1c(O)nn2ccccc12 | >100 | Active | Active | – | – | – | – | – | – | – | – |
| O=C(Nc1c(F)c(F)c(-c2ccccc2)c(F)c1F)c1c(O)nn2ccccc12 | – | – | – | 14.14 | 10.59 | 13.41 | – | – | – | – | – |
| Cc1cc(NC(=O)c2c(O)nn3ccccc23)c(C(C)C)cc1Oc1ccccc1 | >100 | – | – | – | – | – | Active | 17.33 | Active | Active | Active |
